FAS TE block: blocks the thioesterase domain of human fatty acid synthase. P49327. recombinant FAS-TE, OMFH fluorogenic substrate, fluorescence endpoint. inhibition, % at 15 µM. 360,000 compounds, 0.67% hits. AID 602261;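 active = compounds whose normalised, plate-corrected inhibition of enzyme fluorescence in the single-dose primary screen is 50% or more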;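 also: 0% = DMSO with enzyme and 100% = substrate without enzyme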
m-calpain inh: blocks pig calpain II enzyme activity | inhibition, % at 16 µM | 220,000 compounds, 0.37% hits | purified calpain II, fluorogenic peptide substrate, 30 min;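 active = inhibition above about 50%, limit read from the data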
Runt-SMMHC FRET: blocks binding of human RUNX1 Runt domain to CBFb-SMMHC. AID 1434. inhibition, % at 20 µM. Q01196+Q13951. Cerulean-Runt/Venus-CBFb-SMMHC FRET ratio 530/480, 1 h. 220,000 compounds, 0.74% hits;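 active = mean inhibition across duplicate retests at 20 µM reaching about 50%, limit read from the data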;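 also: 0% = DMSO wells and 100% = wells with excess untagged CBFb-SMMHC; inhibitors lower the FRET ratio by blocking Runt binding to CBFb-SMMHC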
RanGTP-Impb inh: inhibitors of RanGTP-importin-beta interaction, primary screen, biochemical, FRET, CFP-Ran, YFP-importin-beta, homogeneous. AID 2216. 300,000 compounds, 1.1% hits. inhibition, % (no concentration beside the values). cell-free CFP-Ran/YFP-importin-beta FRET ratio;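 active = more than half of the replicate wells show a fall in the fluorescence ratio signal beyond about 16%, limit read from the data, passing the limit was not always enough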;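 also: 0% = DMSO wells and 100% = Ran loaded with GDP instead of GTP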
Runt-CBFb FRET: blocks binding of human RUNX1 Runt domain to CBFb; inhibition, % at 20 µM; AID 1496; Cerulean-Runt/Venus-CBFb FRET ratio 530/480, 1 h; 220,000 compounds, 0.46% hits; Q01196+Q13951;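 active = inhibition over about 50% at 20 µM in the single-dose screen, limit read from the data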;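 also: 0% = DMSO wells and 100% = excess unlabeled CBFb competitor control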
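Measured by: fluorescence energy transfer, 422 nm excitation, 530/480 nm emission; Assay system: Cerulean-Runt domain; Medium: Tris pH 7.5 buffer with BSA; Measure: loss of energy transfer signal; Controls: 5 µM unlabeled CBFb as full-inhibition high control; Incubation: protein complex preformed 1 h, compound exposure 1 h, room temperature, dark.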
FAS-TE inh conf: confirmation of human fatty acid synthase thioesterase inhibitors; 2,300 compounds, 45% hits; inhibition, % at 15 µM; AID 624325; shares compounds with FAS TE block; recombinant FAS-TE, OMFH fluorogenic substrate, fluorescence;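 active = compounds inhibiting the enzyme by at least 50% at 15 µM in any one of the replicates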;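 also: 0% = enzyme with DMSO only and 100% = wells lacking enzyme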
* = called active by the depositor; ? = inconclusive; nt = no result given. Hits are enriched below; roughly 2.1% of the tested compounds scored in any of these assays.

SMILES | FAS TE block | m-calpain inh | Runt-SMMHC FRET | RanGTP-Impb inh | Runt-CBFb FRET | FAS-TE inh conf
Nc1nc2ncc(CNc3ccc(C(=O)N[C@@H](CCC(=O)O)C(=O)O)cc3)nc2c(=O)[nH]1 | 0.1 | nt | nt | 3.5 | nt | nt
O=C(c1ccc([N+](=O)[O-])cc1)N1CCN(C(=O)C2CCCCC2)CC1 | -0.6 | nt | nt | 0.9 | nt | nt
C[C@]12C(=O)N(c3ccc(C(F)(F)F)cc3)C(=O)N1[C@H]1c3ccccc3OC[C@@H]1[C@H]2c1ccccc1 | 81.8* | nt | nt | nt | nt | 21.2
O=[N+]([O-])c1c(NCCCO)cc(Sc2ccc(Cl)cc2)c2nonc12 | 61.4* | 16.3 | -6.1 | -3.5 | 7.3 | 49.3*
NC1=NC(c2cccc(Cl)c2)N(CCc2ccc(F)cc2)C(N)=N1 (stereo unspecified) | -11.2 | nt | nt | -5.2 | nt | nt
Cc1ccc(C(=O)CN(CCC(=O)O)S(=O)(=O)c2ccc([N+](=O)[O-])cc2)cc1 | 62.4* | nt | nt | nt | nt | 78.6*
CN(C)c1nc2n(c(=O)n1)CCS2 | -1.8 | 7.2 | -1.8 | 1.1 | 2.8 | nt
COc1ccc(/C=N/Nc2cc(C)nc(-n3nc(C)cc3C)n2)cc1 | 4.7 | 12.1 | 2.2 | -3.2 | -3.6 | nt
COC(=O)C1=C(C(=O)OC)[C@@H]2N(C)c3ccc(OC)cc3[C@@]23C[C@@H](C(=O)OC)N(S(=O)(=O)c2ccc([N+](=O)[O-])cc2)C3=N1 | 66.5* | -26.6 | 1.1 | -2.9 | -2.3 | 26.5
O=C(Cc1ccc([N+](=O)[O-])cc1)Nc1ccc2c(c1)OCO2 | 44.3 | -37.3 | 1.3 | ? | -0.6 | nt
O=C(NCCS(=O)(=O)N1CCN(c2ccccc2)CC1)C1CC1 | -6.4 | nt | nt | 1.8 | nt | nt
O=C(CCc1ccccc1)NC1CCS(=O)(=O)C1 (stereo unspecified) | -7.3 | nt | nt | nt | nt | nt
CC(C)[C@H]1COCCS(=O)(=O)N1Cc1ccccc1 | -5.3 | nt | nt | 3.9 | nt | nt
Cc1ccc(NS(=O)(=O)c2cccc(C(=O)N/N=C/c3c(C)nn(-c4ccccc4)c3N3CCCC3)c2)c(C)c1 | 50.6* | -197.6 | -9.4 | -3.4 | -2.6 | 19.3
COc1ccc(NC(=O)/C(C#N)=C/c2cc(C)n(-c3ccc(N4CCOCC4)c([N+](=O)[O-])c3)c2C)cc1 | 79.3* | -25.2 | -2.2 | -3.6 | 1.2 | 25.0
Cn1c(SCc2c(Cl)cccc2Cl)nc(C(F)(F)F)cc1=O | 52.0* | -0.9 | 1.5 | 2.7 | -1.6 | 6.7
Cc1ccc([N+](=O)[O-])cc1S(=O)(=O)NCC1COc2ccccc2O1 (stereo unspecified) | 66.2* | nt | nt | 2.3 | nt | 60.3*
COc1cc2c(=O)n(Cc3ccco3)c(=O)n(CC(=O)c3ccc(Br)cc3)c2cc1OC | 20.9 | -62.6 | 0.5 | 3.3 | 5.7 | nt
C[C@]12C(=O)N(c3ccc(Cl)cc3)C(=O)N1[C@H]1c3ccccc3OC[C@@H]1[C@H]2c1ccccc1 | 92.9* | nt | nt | 0.1 | nt | 12.1
C#CCN(C[C@H]1[C@H](OC(=O)Nc2cccs2)[C@H](OC(=O)Nc2cccs2)C[C@H]2C(=O)N(c3ccccc3)C(=O)[C@@H]12)S(=O)(=O)c1ccc(C)cc1 | 53.9* | nt | nt | nt | nt | 16.4
CCCCOc1nc(N2CCOCC2)nc(C)c1[N+](=O)[O-] | 15.7 | 6.6 | -0.9 | 1.0 | -3.1 | nt
NS(=O)(=O)c1ccc(N2N=C(c3ccccc3)CC2c2cccc(F)c2)cc1 (stereo unspecified) | 23.6 | -349.4 | 18.9 | -2.2 | 4.2 | nt
COc1ccc(C2=NN(C(=O)c3ccc(Cl)c([N+](=O)[O-])c3)C(c3ccccc3)C2)cc1 (stereo unspecified) | 56.4* | 45.2 | 4.3 | -0.5 | 1.9 | -1.4
O=C(Nc1ccc(C(=O)O)cc1)/C(=C\c1ccc([N+](=O)[O-])cc1)NC(=O)c1ccc(Br)cc1 | 82.1* | 9.9 | -2.3 | 2.0 | -1.9 | 91.1*
COC(=O)N1C(=O)[C@](c2ccccc2)(C2CCCC2)N1C(=O)OC | 80.5* | nt | nt | 0.7 | nt | 90.4*
COc1ccc([C@H]2/C=C\CN(S(=O)(=O)c3cccc4cccnc34)[C@@H](C)C(=O)N2Cc2ccc(F)cc2)cc1 | 78.3* | nt | nt | 2.7 | nt | 5.7
O=C(NCCC1=CCCCC1)c1ccc([N+](=O)[O-])cc1 | 40.2 | 15.6 | -4.0 | 4.4 | -0.2 | nt
COCCCNC(=O)CC1C[C@H](C(=O)N2CCOCC2)[C@@]2(CCC3CCCC3)c3[nH]c4ccc(OC)cc4c3CCN2C1=O (stereo partly specified) | 52.7* | nt | nt | nt | nt | 64.1*
CC(C)[C@H](NC(=O)OC(C)(C)C)c1nnc(S(=O)(=O)Cc2c(F)cccc2Cl)o1 | 83.2* | nt | -10.0 | 1.3 | -8.1 | 81.7*
